Results as given in ChEMBL document CHEMBL1909641, “Rational design of 2-pyrrolinones as inhibitors of HIV-1 integrase” (Bioorg Med Chem Lett, 2011).

How the values were obtained:
[1] = target: T1, Human immunodeficiency virus type 1 integrase (Human immunodeficiency virus 1, UniProt Q7ZJM1); assay: Inhibition of HIV1 integrase-mediated single strand tansfer of viral DNA after 30 mins by PAGE
[2] = Cytotoxicity against human TZM-bl cells infected with HIV1 pNL4.3; assay type: cell-based
Outline: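 CC50 is the cytostatic concentration required to kill 50% of TZM-bl cells.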

[3] = target: T1, Human immunodeficiency virus type 1 integrase; assay: Inhibition of HIV1 integrase-mediated 3' processing of viral DNA after 30 mins by PAGE
[4] = tested on: Human immunodeficiency virus 1; assay: Antiviral activity against HIV1 pNL4.3 infected in human TZM-bl cells by luciferase reporter gene assay; assay type: functional, organism-based
[5] = Selectivity index, ratio of CC50 against human TZM-bl cells to EC50 for inhibition of HIV1 integrase activity in TZM-bl cells infected with HIV1 pNL4.3; assay type: toxicity, cell-based; details: read-out: Ratio CC50/EC50
Outline: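 SI is calculated as the CC50 in TZM-bl cells divided by the antiviral EC50.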

T1 sequence (Q7ZJM1 whole entry): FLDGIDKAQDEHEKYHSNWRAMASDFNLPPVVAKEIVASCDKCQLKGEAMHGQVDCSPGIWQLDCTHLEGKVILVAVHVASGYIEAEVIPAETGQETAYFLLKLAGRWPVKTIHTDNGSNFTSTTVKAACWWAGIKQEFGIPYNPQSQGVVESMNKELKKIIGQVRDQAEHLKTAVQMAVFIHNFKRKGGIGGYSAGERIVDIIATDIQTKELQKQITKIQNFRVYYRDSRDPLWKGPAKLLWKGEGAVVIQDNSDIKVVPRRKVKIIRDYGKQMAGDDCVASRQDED

Row | Structure (SMILES) | IC50 [1] | IC50 [3] | EC50 ([4]; tzm-bl) | EC50 ([4]; Human immunodeficiency virus 1, pNL4.3, TZM-bl, read-out: EC50) | CC50 [2] | selectivity ratio [5]
1 | COc1ccc(CCN2C(=O)C(O)=C(C(=O)c3ccccc3)C2c2ccccc2)cc1 (stereo not given) | 45 µM | 80 µM | Not Active |  | 830 µM | 
2 | COc1ccc(CCN2C(=O)C(O)=C(C(=O)c3ccccc3)C2c2ccc(O)cc2)cc1 (stereo not given) | 100 µM | > 100 µM | Not Active |  | 459 µM | 
3 | COc1ccc(CCN2C(=O)C(O)=C(C(=O)c3ccccn3)C2c2cccc(Cl)c2)cc1 (stereo not given) | 40 µM | 77 µM |  | 0.317 µM | 26.6 µM | 83.7
4 | CN1C(=O)C(O)=C(C(=O)c2ccccn2)C1c1cccc(Cl)c1 (stereo not given) | > 100 µM | > 100 µM |  |  |  | 

The next lines start with results.

Row | IC50 [1] | IC50 [3] | EC50 ([4]; tzm-bl) | EC50 ([4]; Human immunodeficiency virus 1, pNL4.3, TZM-bl, read-out: EC50) | Structure (SMILES) | CC50 [2] | selectivity ratio [5]
5 | > 100 µM | > 100 µM |  |  | CN1C(=O)C(O)=C(C(=O)c2ccccc2)C1c1ccc([N+](=O)[O-])cc1 (stereo not given) |  | 
6 | 44 µM | 89 µM | Not Active |  | O=C(C1=C(O)C(=O)N(c2ccccc2)C1c1ccc([N+](=O)[O-])cc1)c1ccccc1 (stereo not given) | 790 µM | 
7 | > 100 µM | > 100 µM |  |  | CN1C(=O)C(O)=C(C(=O)c2ccccc2)C1c1cccc(Cl)c1 (stereo not given) |  | 
8 | > 100 µM | > 100 µM |  |  | CC(C)CN1C(=O)C(O)=C(C(=O)c2ccccc2)C1c1ccccc1 (stereo not given) |  | 
